Results: PubChem BioAssay
Inconclusive results are not listed.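 How the source made its calls, unless noted: active means viability at or below 27.92% in each of two runs, the all-compound median minus 4 SD; inconclusive means no clear call, values can overlap the other calls; inactive means the rest.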

What was measured:
[1] = OD615 S. cerevisiae growth inhibition, permissive medium, pilot counter-assay, permissive growth control for S. cerevisiae lifespan shortening project (AID 705;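 active means growth inhibition above 25% in both replicates, a cutoff set 3 SD above the mean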); settings: OD615, 24 h, at 10 µM, stronger effect = higher value
Outline: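 Timing: 24 h exposure, 30 °C / Material: Saccharomyces cerevisiae strain carrying genetically modified DeaD replicative-lifespan system / Signal: OD at 615 nm / Compound: 10 µM single dose, 0.25% DMSO / Medium: SC raffinose/galactose permissive medium / Evaluation: reduction in yeast growth (OD615)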

[2] = Restrictive medium S. cerevisiae growth inhibition, OD615, pilot screen of yeast lifespan reduction project, restrictive growth control (AID 706;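 active means growth inhibition above a set limit, 3 SD over mean compound inhibition, in both replicates, cut at about 43% in these data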;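 further: modified DeaD lifespan yeast strain shifted to restrictive glucose medium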); settings: OD615, 48 h, at 10 µM, stronger effect = higher value
Outline: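 System: Engineered S. cerevisiae DeaD strain | Detection: OD615 | Buffer or medium: CSMM-D glucose medium | Doses: 10 µM compound, 0.25% DMSO | Timing: 4 h pre-growth plus 48 h compound exposure, 30 °C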

[3] = viability gain of MRP-1-high H69AR cells under doxorubicin, pilot screen, MRP-1 activator project, CellTiter-Glo, duplicate (AID 807;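 active means viability increase at or above a cutoff of the median across tested compounds plus 3 SD, cut at about 8.5% in these data, passing the limit was not always enough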;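 further: compound pretreatment 18-22 h then 72 h combined with doxorubicin; 0% = doxorubicin alone and 100% = vehicle without doxorubicin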); settings: H69AR viability with doxorubicin, CellTiter-Glo luminescence; at 10 µM; stronger effect = higher value
[4] = growth suppression of beta-catenin knockout HCT116, pilot screen, human colon tumor cells (AID 823;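 active means cell viability at or below a set limit in both duplicate runs, the limit being the all-compound median minus 4 SD, cut at about 23% in these data, passing the limit was not always enough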;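 further: 0% = wells killed by 20 µM Hyamine and 100% = untreated DMSO cell wells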); settings: CellTiter-Glo, 60 h, at 10 µM, stronger effect = lower value
[5] = growth suppression of PTEN-deleted HCT116, pilot screen, cell-based, HCT116 clonal line, CellTiter-Glo (AID 824); settings: 60 h, at 10 µM, stronger effect = lower value;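 further: 0% = 20 µM Hyamine control and 100% = vehicle cell control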
[6] = inhibitors of the yeast RAM network, pilot screen, dse1pr::URA3 reporter, 5-FOA selection (AID 869;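 active means inhibition over a set limit, the all-compound mean plus 3 SD, in both replicate runs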;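 further: 0% = DMSO wells with no growth and 100% = 10 µM 1-NA-PP1 with full growth; RAM network block rescues cells from 5-FOA so hits raise OD615 growth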); settings: S. cerevisiae dse1pr::URA3 5-FOA growth, OD615, 2 d; at 10 µM; stronger effect = higher value; strain carries analog-sensitive mutant Cbk1 kinase
[7] = RAM signaling pathway blockade in yeast – S. cerevisiae, Pdr1DBD-CYC8 efflux-inhibited sensitized strain, primary screen (AID 1298;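 active means RAM network inhibition above 8.4% in each of two replicates, 3 SD over the compound average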;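 further: 0% = DMSO untreated cells without growth and 100% = 10 µM 1-NA-PP1 full growth; higher means more yeast growth rescued from 5-FOA killing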); settings: S. cerevisiae cbk1-as DSE1-URA3 strain, 5-FOA growth OD615, 2 d; at 50 µM; stronger effect = higher value

CC(C)(C)c1ccc(OCC(O)CS(=O)(=O)c2ccccn2)cc1 (centres undefined)
inactive: growth inhibition [1] -20.8% | growth inhibition [2] -19.1% | viability increase [3] -0.66% | viability [4] 97.8% | viability [5] 94.5% | inhibition [6] -0.5% | RAM network inhibition [7] 4.16%

COc1ccccc1CNC(=O)c1ccc(CNc2c(N3CCCC3)c(=O)c2=O)cc1
inactive: growth inhibition [1] 3.65% | growth inhibition [2] -2.78% | viability increase [3] -2.46% | viability [4] 98.8% | viability [5] 94.8% | inhibition [6] 0.46% | RAM network inhibition [7] 2.8%

CCOC(=O)c1ccc(NC(=O)CSc2nc(C)cc(=O)[nH]2)cc1
inactive: growth inhibition [1] -7.82% | growth inhibition [2] 8.13% | viability increase [3] -1.06% | viability [4] 98.5% | viability [5] 100% | inhibition [6] -0.79% | RAM network inhibition [7] 0.78%

Cc1ccc(N)c(C(O)(C(F)(F)F)C(F)(F)F)c1
inactive: growth inhibition [1] -4.98% | growth inhibition [2] -2.67% | viability increase [3] 2.71% | viability [4] 105% | viability [5] 99.6% | inhibition [6] -0.695% | RAM network inhibition [7] 2.27%

CCOc1cccc(C2c3c(oc4cc(C)c(C)cc4c3=O)C(=O)N2CCCN(C)C)c1 (centres undefined)
inactive: growth inhibition [1] 1.31% | growth inhibition [2] -0.895% | viability increase [3] -3.58% | viability [4] 92.9% | viability [5] 85.9% | inhibition [6] 1.8% | RAM network inhibition [7] 2.55%

COc1cccc(C2NC(C)(C(=O)O)C3C(=O)N(C(C)C)C(=O)C23)c1O (centres undefined)
inactive: growth inhibition [1] 2.59% | growth inhibition [2] 1.56% | viability increase [3] -1.19% | viability [4] 91.5% | viability [5] 91.3% | inhibition [6] 1.82% | RAM network inhibition [7] 2.7%

CCOC(=O)N1CCC(C(=O)Nc2ccc(OCC)cc2)CC1
inactive: growth inhibition [1] 5.44% | growth inhibition [2] -3.75% | viability increase [3] -1.27% | viability [4] 88% | viability [5] 93.9% | inhibition [6] 0.495% | RAM network inhibition [7] 6.44%

Cc1ccccc1NCN1C(=O)C2C3C=CC(C3)C2C1=O (centres undefined)
inactive: growth inhibition [1] -11.2% | growth inhibition [2] -18.2% | viability increase [3] -2.43% | viability [4] 86% | viability [5] 96.2% | inhibition [6] 3.66% | RAM network inhibition [7] 0.48%

CCOc1ccc(Br)cc1/C=N/O
inactive: growth inhibition [1] -17.4% | growth inhibition [2] -29.9% | viability increase [3] -1.73% | viability [4] 80.3% | viability [5] 87.1% | inhibition [6] 0.11% | RAM network inhibition [7] -0.16%

Cc1ccc(C(=O)N2CCN(C3CCCCC3)CC2)s1
inactive: growth inhibition [1] -3.88% | growth inhibition [2] -0.76% | viability increase [3] -1.15% | viability [4] 102% | viability [5] 97.7% | inhibition [6] 1.48% | RAM network inhibition [7] 1.05%

CC(C)c1cc(N2CCN(C(=O)c3ccco3)CC2)n2c(nc3ccccc32)c1C#N
inactive: growth inhibition [1] -3.91% | growth inhibition [2] 0.12% | viability increase [3] -5.67% | viability [4] 94.1% | viability [5] 91.6% | inhibition [6] 2.04% | RAM network inhibition [7] 3.57%

Cc1cc(C(=O)OCc2nnc(-c3ccccc3)o2)c(C)n1-c1ccccc1
inactive: growth inhibition [1] -4.06% | growth inhibition [2] -12% | viability increase [3] -1.07% | viability [4] 84.4% | viability [5] 80.6% | inhibition [6] 0.125% | RAM network inhibition [7] 2.44%

Cc1ccc(S(=O)(=O)c2nc(S(C)(=O)=O)sc2N(C)C)cc1
inactive: growth inhibition [1] 0.44% | growth inhibition [2] -4.42% | viability increase [3] -5.6% | viability [4] 86% | viability [5] 86.9% | inhibition [6] 0.565% | RAM network inhibition [7] 2.51%

CC1CCN(c2nc3c(c(=O)n(C)c(=O)n3C)n2CCSc2ncccn2)CC1
inactive: growth inhibition [1] -3.47% | growth inhibition [2] -3.19% | viability increase [3] -0.04% | viability [4] 99.1% | viability [5] 96.3% | inhibition [6] 1.61% | RAM network inhibition [7] 2.44%

CC1CCc2nn(CC(=O)NC3CCCC(C)C3C)cc2C1 (centres undefined)
inactive: growth inhibition [1] -6.6% | growth inhibition [2] -6.19% | viability increase [3] 1.67% | viability [4] 97.5% | viability [5] 85.3% | inhibition [6] -0.3% | RAM network inhibition [7] 1.94%

CN1CCN(CCCNC(=O)c2ccc3c(c2)N(Cc2ccccc2)CCS3)CC1
inactive: growth inhibition [1] -2.21% | growth inhibition [2] -12.1% | viability increase [3] -5.47% | viability [4] 64.8% | viability [5] 67.4% | inhibition [6] 0.9% | RAM network inhibition [7] 4.28%

CC(=O)NC(CCS(C)(=O)=O)C(=O)Nc1cc(C)ccc1C (centres undefined)
inactive: growth inhibition [1] -10.6% | growth inhibition [2] -20% | viability increase [3] 0.57% | viability [4] 98.5% | viability [5] 94.3% | inhibition [6] 2.23% | RAM network inhibition [7] 3.07%
